Screens deposited in PubChem by several laboratories.
Rows were chosen to be rich in hits. Some 2.1% of all compounds tested hit in one or more screens of this group.
m-calpain inh: blocks pig calpain II enzyme activity | AID 1236 | 220,000 tested, 0.37% active | purified calpain II, fluorogenic peptide substrate, 30 min | inhibition, % at 16 µM;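 active = inhibition above about 50%, limit read from the data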
Runt-SMMHC FRET: blocks binding of human RUNX1 Runt domain to CBFb-SMMHC; inhibition, % at 20 µM; Q01196+Q13951; Cerulean-Runt/Venus-CBFb-SMMHC FRET ratio 530/480, 1 h; 220,000 tested, 0.74% active; AID 1434;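 active = mean inhibition across duplicate retests at 20 µM reaching about 50%, limit read from the data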;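 also: 0% = DMSO wells and 100% = wells with excess untagged CBFb-SMMHC; inhibitors lower the FRET ratio by blocking Runt binding to CBFb-SMMHC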
Runt-CBFb FRET: Runt domain-CBFb interaction inhibition; Cerulean-Runt/Venus-CBFb FRET ratio 530/480, 1 h; inhibition, % at 20 µM; Q01196+Q13951; 220,000 tested, 0.46% active;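 active = inhibition over about 50% at 20 µM in the single-dose screen, limit read from the data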;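 also: 0% = DMSO wells and 100% = excess unlabeled CBFb competitor control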
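Doses: 20 µM compound in 1% DMSO | Material: Cerulean-labeled Runt domain protein | Amount: Each fluorescent fusion protein 100 nM | Schedule: Two 1 h room-temperature incubations shielded from light | Measured by: FRET fluorescence | Evaluation: Loss of energy transfer signal | Controls: Unlabeled CBFb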
RanGTP-Impb inh: disruptors of Ran-importin-beta complex formation – biochemical, FRET, CFP-Ran, YFP-importin-beta, homogeneous, primary screen; 300,000 tested, 1.1% active; AID 2216; inhibition, % (no concentration beside the values); cell-free CFP-Ran/YFP-importin-beta FRET ratio;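 active = more than half of the replicate wells show a fall in the fluorescence ratio signal beyond about 16%, limit read from the data, passing the limit was not always enough; inconclusive = exactly half of the replicate wells pass the set limit; inactive = fewer than half of replicates pass the limit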;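 also: 0% = DMSO wells and 100% = Ran loaded with GDP instead of GTP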
FAS TE block: FAS thioesterase (human) inhibition; P49327; recombinant FAS-TE, OMFH fluorogenic substrate, fluorescence endpoint; inhibition, % at 15 µM; 360,000 tested, 0.67% active;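 active = compounds whose normalised, plate-corrected inhibition of enzyme fluorescence in the single-dose primary screen is 50% or more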;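 also: 0% = DMSO with enzyme and 100% = substrate without enzyme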
Active calls of the source: *; i = inactive; ? = inconclusive; / = no result shown.

SMILES	m-calpain inh	Runt-SMMHC FRET	Runt-CBFb FRET	RanGTP-Impb inh	FAS TE block
CCOc1ccc(-c2noc(CCCC(=O)NCC3CCCO3)n2)cc1OC (centres undefined)	/	/	/	-1	-4
Cc1cccc2c1c1ccc3c(c1n2C)C(=O)C=CC3=O	-45	36	52*	/	33
Cc1ccc(-c2csc(/C=C3\SC(C)C(=O)N3CC(=O)Nc3ccccc3F)n2)cc1 (centres undefined)	67*	3	2	1	10
CCCCCn1c(=NC(=O)c2ccco2)c(C(=O)OCC)cc2c(=O)n3ccccc3nc21	-366	42	11	137*	34
Oc1ccc(-c2nc3ccccc3s2)c(O)c1	-236	8	6	-5	8
CCOc1ccc(NC(=O)CN2C(=O)/C(=C3\SC(=S)N(C4CCS(=O)(=O)C4)C3=O)c3ccccc32)cc1 (centres undefined)	63*	3	18	/	-5
Cc1cccc(/C=C/C(=O)c2ccc(N3CCOCC3)cc2)c1	53*	-8	-7	-6	/
COc1ccc(-n2nnnc2SCC(=O)N2CCOCC2)cc1	-2	-2	0	7	-9
CN(C)c1ccc(C2/C(=C(/O)c3ccc(Br)cc3)C(=O)C(=O)N2C)cc1 (centres undefined)	/	/	/	-2	-3
CCN(CC)CCCN1C(=O)C(=O)/C(=C(/O)c2ccc(C)cc2)C1c1ccccn1 (centres undefined)	0	-7	-1	2	-3
CN1CCc2c(sc(NC(=O)Cc3ccccc3)c2C(N)=O)C1	/	/	/	134*	-4
CCCCn1c(=NC(=O)c2ccco2)c(C(=O)OCC)cc2c(=O)n3ccccc3nc21	-438	46	10	-3	36
Cc1ccc(NCc2nnc(SCC(=O)N(Cc3ccccc3)C(C)(C)C)o2)c(C)c1	60*	1	-2	-2	23
O=S(=O)(NC1CCCCC1N1CCC(O)CC1)c1ccccc1 (centres undefined)	/	/	/	56*	-2
O=c1c(-c2nc3ccccc3s2)cccn1Cc1ccccc1	i	32	12	9	18
N#C/C(=C\c1c[nH]c2ccccc12)C(=O)Nc1ncc(Cc2ccc(Cl)cc2Cl)s1	-102	-187	-207	46*	-7
COc1ccc(CN2C(=O)C(C)Oc3ccccc32)cc1 (centres undefined)	/	/	/	-3	10
CCCN(CCC)C(=O)CC(c1ccccc1)c1cc(Br)ccc1O (centres undefined)	74*	2	-1	/	22
CSc1nsc(N/N=C/c2ccc3c(c2)OCO3)c1C#N	27	16	14	20*	0
Cn1c(=O)c2[nH]c(Cc3cccc(O)c3)nc2n(C)c1=O	/	/	/	/	-6
COc1ccccc1NC(=O)COc1ccc2c(c1)OCO2	/	/	/	-5	0
Cc1ccc(S(=O)(=O)c2cc3c(=O)n4ccccc4nc3n(C)c2=N)cc1C	/	/	/	173*	42
COc1ccc(-c2nc3ccccc3nc2-c2ccccc2)cc1	0	1	1	-1	16
CC(C)c1ccc(NC(=O)C2CCN(S(=O)(=O)c3ccc4c(c3)C(C)(C)C(=O)N4C)CC2)cc1	/	/	/	0	13
CCC1(C)Cc2c(sc(NC(=S)NC(=O)c3ccccc3)c2C#N)CO1 (centres undefined)	11	21	46	3	10
SMILES	m-calpain inh	Runt-SMMHC FRET	Runt-CBFb FRET	RanGTP-Impb inh	FAS TE block
c1ccc(CCNc2ncnc3scc(C4COc5ccccc5O4)c23)cc1 (centres undefined)	60*	-1	-10	3	31
COc1cc(C2CC(c3cccnc3)=NN2c2ccc(F)cc2)cc(OC)c1OC (centres undefined)	-149	87*	26	/	37
Cc1sc(NC(=O)/C=C/c2ccco2)c(C(=O)O)c1C	20	-2	0	?	-4
CCN(C[C@H]1N[C@@](C)(C(=O)OC)[C@H]2C(=O)N(Cc3ccccc3)C(=O)[C@@H]12)S(=O)(=O)c1ccccc1	/	/	/	/	-2
COC(CNC(=O)c1ccc2nc(-c3cccs3)c(-c3cccs3)nc2c1)OC	-145	16	21	43*	8
Cc1c(CC(=O)O)c(=O)oc2c(C)c3occ(-c4ccccc4)c3cc12	/	/	/	19*	3
COCCNC(=O)c1cc2c(=O)n3cccc(C)c3nc2n(Cc2ccncc2)c1=N	i	40	12	192*	1
O=C(N=C1N=C2C=CC(Br)=CN2Cc2ccccc21)c1ccc([N+](=O)[O-])cc1[N+](=O)[O-]	-17	0	0	-1	45
COc1ccc(/C=N/Nc2nc(Nc3ccccc3)nc(N3CCCC3)n2)cc1[N+](=O)[O-]	-72	-7	-5	-3	6
CC(C)C(NC(=O)CCNC(=O)c1ccc(C(C)(C)C)cc1)c1nc2ccccc2[nH]1 (centres undefined)	/	/	/	/	-1
Cc1ccc(S(=O)(=O)N2CCCCC2)cc1NC(=O)c1cnccn1	/	/	/	/	1
O=C1C(Cc2ccccc2)Nc2ncnc(N3CCc4ccccc4C3)c2N1Cc1ccc(Cl)cc1 (centres undefined)	/	/	/	?	55*
O=C(Nc1nc2ccsc2c(=O)s1)c1ccco1	-17	16	8	4	-3
COc1ccc(OC)c(NC(=O)c2cnc(Nc3ccccc3OC)c3ccccc23)c1	-108	10	0	-1	34
c1cc2c3c(cccc3c1)C(N1CCCCCC1)=N2	-221	60	-17	23*	-2
C=CCC[C@H](Cc1ccc(F)cc1)C(=O)OC[C@@H](Cc1c[nH]c2ccccc12)NC(=O)[C@H](CC=C)CC(=O)NCCO	/	/	/	/	11
Cc1ccc(-c2cn3nc(-c4ccccc4)c(-c4ccccc4)nc3n2)cc1	0	81	2	90*	-7
O=C(COC(=O)c1cc(Cl)ccc1Cl)NC1CCCC1	/	/	/	-1	17
Cc1cc(NCc2ccccn2)n2c(nc3ccccc32)c1C#N	-339	/	/	96*	5
COc1ccc(Cn2c(=N)c(C(=O)NC3CCCCC3)cc3c(=O)n4ccccc4nc32)cc1	/	/	/	28*	16
S=C(NCc1ccco1)N1CCN(C/C=C/c2ccccc2)CC1	8	0	35	-1	2
COc1ccc(CCC(=O)NCCS(=O)(=O)N2CCN(c3ccc(F)cc3)CC2)cc1	/	/	/	13	0
CCSc1nnc(NC(=O)CSc2nccn2-c2cc(C)cc(C)c2)s1	10	-2	-3	26*	/
O=C(/C=C/c1cccs1)N1CCOCC1	56*	1	0	-1	-15
CCN1CCc2c(sc(NC(=O)c3ccc(S(=O)(=O)N4CCCCCC4)cc3)c2C(=O)NC)C1	/	/	/	57*	-1
CCN(CC)c1ccc(-c2c(C#N)c(N)nc(OC)c2C#N)cc1	-137	99*	33	8	5
CCCCCCCCn1c2c(c(=N)c3ccccc31)CCC2	49	/	/	-2	14
OCCOC1CCCc2oc(-c3ccccc3)c(C#CC3(O)CCCCC3)c21 (centres undefined)	/	/	/	/	4
O=C(O)/C=C/c1coc2ccc(F)cc2c1=O	4	-4	0	-2	-4
